Measured values taken from article PMC4887403 (Bioorganic & medicinal chemistry letters, 2016).

Legend:
[1] = tested on: asexual parasites of the chloroquine-sensitive 3D7 strain of P. falciparum; assay: asexual blood stage assay; format: cell-based; conditions: Plasmodium falciparum, 3D7, read-out: asexual activity (IC50, text)
Outline: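 Asexual blood-stage parasites of chloroquine-sensitive P. falciparum 3D7 are tested with test compound in an 11-point dose-response, in duplicate. Each run includes a positive control and a DMSO negative control.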

[2] = tested on: HepG2 cells; assay: HepG2 cell viability; format: cell-based; conditions: highest concentration tested 46 µM
Outline: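 HepG2 cells are incubated with test compound to measure general cytotoxicity as cell viability. The assay uses an 11-point dose-response in duplicate, with a positive control and a DMSO negative control.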

[3] = tested on: malaria transmission; conditions: mouse model; cited from earlier work

Row | SMILES | IC50 [1] [nM] | further results
1 | Cn1c(=O)n(-c2cccc(C(F)(F)F)c2)c2c3cc(-c4ccc(N)cc4)ccc3ncc21 [Compound 35] | < 100 | –
2 | Cn1c(=O)n(-c2ccc(C#N)cc2)c2c3cc(-c4ccc(N)nc4)ccc3ncc21 [Compound 60] | – | HepG2 cytotoxicity [2]: no measurable HepG2 cytotoxicity
3 | Nc1ccc(-c2ccc3ncc4ccc(=O)n(-c5cccc(C(F)(F)F)c5)c4c3c2)cn1 [Torin 2] | – | efficacy for blocking malaria transmission [3]: efficacy for blocking malaria transmission in a mouse model
4 | Cn1c(=O)n(-c2cccc(C(F)(F)F)c2)c2c3cc(-c4cccc(N)c4)ccc3ncc21 [Compound 37] | < 100 | –
